Hits are enriched below; roughly 11% of the tested compounds scored in any of these assays.
M1 antag – antagonists of rat M1 muscarinic receptor | P08482 | CHO-M1 cells, Fluo-4 calcium, ACh EC80 antagonist mode; active compounds read low | B-score at 10 µM | actives 3.4% (n = 64,000) | AID 628;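 active = calcium fluorescence response, raw or row-and-column corrected B-score, differing from the plate sample mean either way at a set confidence level, mostly lower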
M1 agonist – M1 muscarinic receptor agonism; CHO-M1 cells, Fluo-4 calcium fluorescence, agonist mode; active compounds read high; B-score at 10 µM; actives 3% (n = 64,000); AID 626;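 active = fluorescence rise, raw or as B-score row- and column-corrected plate score, outside the 99.7% band of its plate's samples, either direction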
D1 allo mod – D1 dopamine receptor (human) allosteric modulation | P21728 | HEK293 D1, CRE-luciferase, dopamine EC30 potentiation; actives deviate in either direction | B-score at 10 µM | actives 5.9% (n = 58,000);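 active = luminescence count or its row- and column-corrected plate score outside the 99.7% band of the plate's sample wells, on either side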
Target sequence (P21728 whole entry, looked up): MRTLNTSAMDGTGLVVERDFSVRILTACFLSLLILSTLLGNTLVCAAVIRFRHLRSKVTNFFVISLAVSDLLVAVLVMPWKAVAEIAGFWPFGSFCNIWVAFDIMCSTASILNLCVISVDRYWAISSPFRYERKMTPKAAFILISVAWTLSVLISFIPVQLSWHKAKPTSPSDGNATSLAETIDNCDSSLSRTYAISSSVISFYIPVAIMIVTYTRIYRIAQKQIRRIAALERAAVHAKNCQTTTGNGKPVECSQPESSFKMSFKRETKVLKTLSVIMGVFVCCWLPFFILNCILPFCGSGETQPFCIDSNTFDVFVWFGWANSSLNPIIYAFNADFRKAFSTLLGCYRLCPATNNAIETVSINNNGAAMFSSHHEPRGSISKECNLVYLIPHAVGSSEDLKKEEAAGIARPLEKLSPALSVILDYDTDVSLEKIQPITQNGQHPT
S1P3 agonist – agonists of human S1P3 receptor. AID 373. Q99500. S1P3 NFAT-BLA reporter cells, agonism, FRET ratio; relative to 1 µM S1P, basal subtracted. actives 0.1% (n = 60,000). activation, % at 4.5 µM;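 active = activation above the screen-wide mean plus 3 SD, cut at about 4.5% in these data, passing the limit was not always enough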
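Measure – % activation relative to 1 µM S1P (100%), per plate · System – stable CHO line with human S1P3, Gα16, NFAT-BLA reporter · Timing – cells plated overnight, compound 4 h 37 °C, substrate 2 h RT · Technique – fluorescent BLA substrate, ex 405 nm, em 460/535 nm ratio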
S1P1 ag pot – activates or potentiates agonism at human S1P1 receptor; P21453; S1P1 CRE-bla cells, forskolin, beta-lactamase FRET, potentiator mode; S1P1 agonist co-added at EC20, 2 nM; 100% = saturating reference agonist, 0% = basal; activation, % at 9.5 µM; actives 0.57% (n = 56,000);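 active = activation above a cutoff set at the mean activation of all tested compounds plus 3 SD, cut at about 54% in these data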;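 also: forskolin at 4 µM as EC80 and the EC20 agonist is SEW2871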
D1 PAM confirm – confirmation of human D1 dopamine receptor allosteric modulators; shares compounds with D1 allo mod; HEK293 D1 CRE-luciferase, dopamine EC30 potentiation; active compounds read high; luminescence at 10 µM; actives 88% (n = 2,200); AID 642;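 active = luminescence in either of two replicates above the same-plate mean plus 3 SD of the low-dose dopamine control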
D1 ag no DA – D1 (human) signaling in absence of dopamine | shares compounds with D1 allo mod | HEK293 D1 CRE-luciferase, luminescence, no dopamine; active compounds read high | luminescence at 10 µM | actives 0.8% (n = 1,900); in the data active = luminescence above about 3900
Isoprot counter – alters isoproterenol CRE-luciferase response in HEK293 cells; actives 63% (n = 2,200); HEK293 D1 CRE-luciferase, isoproterenol EC30 counter-screen; active compounds read high; luminescence at 10 µM; shares compounds with D1 allo mod;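 active = luminescence in either replicate above plate mean of wells with a partly effective reference agonist dose plus 3 SD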;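 also: isoproterenol raises cAMP through native beta-adrenoceptor Gs so signal bypasses D1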
A number is an active result; 0 = inactive; - = not tested or not shown.

SMILES	M1 antag	M1 agonist	D1 allo mod	S1P3 agonist	S1P1 ag pot	D1 PAM confirm	D1 ag no DA	Isoprot counter
COCCn1c(C)cc(C(=O)COC(=O)c2c(C)nn(Cc3ccccc3)c2C)c1C	0	0	-	-	-	-	-	-
Cn1nnnc1SCc1c(F)cccc1F	0	0	0	0	0	-	-	-
COCCN(CC(=O)NCc1ccccc1)C(=O)CCC(=O)Nc1ccccn1	0	0	0	0	0	-	-	-
CCOC(=O)c1sc(NC(=O)c2c(C)noc2C)c(C(=O)OCC)c1C	0	0	0	0	0	-	-	-
Cc1ccc(NC(=O)CC2SC3=NCCN3C2=O)cc1 (centres undefined)	0	0	5.5	-	-	0	-	0
CCCOc1ccc(C(=O)c2nc3c(n2O)CCCC3)cc1	0	0	0	0	0	-	-	-
CC1CCN(CC(=O)N2c3ccccc3CCc3ccccc32)CC1	-	-	0	0	0	-	-	-
CCn1c(SCC(=O)NCCOC)nc2sc(C)c(C)c2c1=O	0	0	0	0	0	-	-	-
Cc1nc2ncnn2c(N2CCN(c3cccc(C(F)(F)F)c3)CC2)c1C	0	0	0	0	0	-	-	-
c1ccc(CCN2CCN(c3ncnc4c3cnn4-c3ccccc3)CC2)cc1	0	0	0	0	-	-	-	-
N#CC(C(=O)NCCc1ccccc1)c1nc2ccccc2nc1N1CCOCC1 (centres undefined)	0	0	0	0	0	-	-	-
CCOC(=O)N1CCC(NC(=O)c2ccc(CS(=O)(=O)c3ccccc3C)o2)CC1	0	0	0	0	0	-	-	-
CC(C)C1N=C2c3ccccc3N=C(SCC#N)N2C1=O (centres undefined)	0	0	5.1	0	0	10160	0	0
c1cnc(Oc2ccc(-c3nnco3)cc2)cn1	0	0	0	0	0	-	-	-
CCOC(=O)c1cccc(NC(=O)CCc2nc(-c3ccccc3F)no2)c1	0	0	3.03	0	0	0	0	0
OC(CN1C2=NCCN2c2ccccc21)c1ccccc1 (centres undefined)	0	0	0	0	0	-	-	-
CSC1=NCCN1C(=O)c1ccc(Br)o1	0	0	5.7	0	0	11560	0	0
CCOC(=O)c1[nH]c(CSc2nnc(-c3ccc(OC)cc3)o2)c(C(=O)OCC)c1C	0	0	4.78	-	-	13216	0	4084
O=C(CN1CCOCC1)Nc1ccccc1-c1ccccc1	0	0	0	0	0	-	-	-
CCC(C)OC(=O)C1=C(C)NC(=O)CC1c1ccccc1OC (centres undefined)	0	0	0	0	0	-	-	-
Cc1cc(C)n2nc3ccccc3c2n1	0	0	2.84	0	0	10324	0	3900
Cc1csc(=Nc2ccc(S(=O)(=O)N3CCOCC3)cc2)n1Cc1ccco1	0	0	0	0	0	-	-	-
Cc1ccc(Nc2nc(N)nc(CC#N)n2)cc1	0	0	6.62	0	0	14616	-	3112
Cc1cc(C)c2c(c1)-c1cc(C)nn1C(c1ccc3c(c1)OCO3)N2 (centres undefined)	0	0	4.4	0	0	10424	-	2824
N#Cc1nc(N2CCOCC2)nc(N2CCOCC2)n1	0	0	5.1	0	0	12340	0	3540
SMILES	M1 antag	M1 agonist	D1 allo mod	S1P3 agonist	S1P1 ag pot	D1 PAM confirm	D1 ag no DA	Isoprot counter
CCC(=O)Nc1c(C#N)c2nc3ccccc3nc2n1-c1ccccc1C	0	0	0	0	0	-	-	-
COC(=O)c1ccccc1NC(=O)c1ccco1	0	0	4.4	0	0	11880	0	3404
COc1cc2c(cc1OC)CN(C(=O)CCCN1C(=O)c3ccccc3C1=O)CC2	0	0	5	0	0	7424	0	3264
Cc1cc(-c2ccc(F)cc2)nc2cc(C(N)=O)nn12	0	0	10	0	0	15420	0	4380
CCN1CCN(c2ncnc3c2cnn3-c2ccccc2)CC1	0	0	0	0	0	-	-	-
COc1ccc2nc3oc(C(=O)N4CCN(c5cccc(Cl)c5)CC4)cc3cc2c1	0	0	3.59	0	0	0	0	0
